Assay results as given in ChEMBL document CHEMBL6134855, “Peptidomimetics Activating the Proteasome: A New Perspective for Parkinson's Treatment” (J Med Chem, 2025).
One block for each compound: values may come before it. The source made the active and inactive calls. The rule behind the calls is not given here. Where a SMILES comes first, the peptide text is derived from it. [ ]: non-standard residue; d: D form. N(4-MeOBn)Gly = COc1ccc(CNCC(=O)O)cc1; NMeY = CN[C@@H](Cc1ccc(O)cc1)C(=O)O; Gly(N-CH2CH2OH) = O=C(O)CNCCO; NMeK = CN[C@@H](CCCCN)C(=O)O; Nlys = NCCCCNCC(=O)O

Assays:
[1] = target: T1, 20S proteasome (Homo sapiens) (UniProt P49721+P20618+P28074+P28062+P28065+P28072+P25786+P25787+P25788+P25789+P28066+P60900+O14818+Q8TAA3+P40306+A5LHX3+P49720+P28070+Q99436); assay: Activation of human erythrocyte-derived 20S proteasome chymotrypsin-like activity using succinyl-LeuLeuValTyr-AMC as substrate assessed as fold increase in activity incubated for 1 hr by fluorescence based analysis relative to control; conditions: filed as activator
Outline: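 h20S proteasome 0.002 mg/mL (2.8 nM) in 50 mM Tris/HCl pH 8.0, 2% DMSO final. Suc-LLVY-AMC 100 μM final. Modulators 1.0–50 μM (TAT/6R constructs 0.5–10 μM). AMC fluorescence ex 380/em 460 nm read every 2 min for 60 min at 37 °C. Activity relative to DMSO-treated latent proteasome (100%); ≥3 replicates.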

[2] = target: T1, 20S proteasome (Homo sapiens); assay: Activation of human erythrocyte-derived 20S proteasome using Dabcyl-EDANS as FRET-type substrate at 1.0 to 50 uM measured every two mins for 60 mins by fluorescence based analysis; assay type: cell-based; conditions: filed as activator, dose 1-50 µM
Outline: (§1)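 Latent human 20S proteasome (0.002 mg/mL, 2.8 nM) in 50 mM Tris/HCl pH 8.0 with 2% DMSO. AMC substrates at 100 μM final (ex 380/em 460 nm); Dabcyl-EDANS at 15 μM final (ex 335/em 493 nm). Modulators at 1.0–50 μM; TAT- or 6R-containing constructs at 0.5–10 μM. Read every 2 min for 60 min at 37 °C. Activity relative to DMSO-treated proteasome (100%). ≥3 independent replicates.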

[3] = target: T1, 20S proteasome (Homo sapiens); assay: Activation of human erythrocyte-derived 20S proteasome chymotrypsin-like activity using Suc-LLVY-AMC as substrate at 1.0 to 50 uM measured every two mins for 60 mins by fluorescence based analysis; conditions: filed as activator, dose 1-50 µM
[4] = target: T1, 20S proteasome (Homo sapiens); assay: Activation of human erythrocyte-derived 20S proteasome trypsin-like activity using Boc-LRR-AMC as substrate at lower concentration measured every two mins for 60 mins by fluorescence based analysis; conditions: filed as activator; outline: as §1
[5] = target: T1, 20S proteasome (Homo sapiens); assay: Activation of human erythrocyte-derived 20S proteasome using Dabcyl-EDANS as FRET-type substrate at lower concentration measured every two mins for 60 mins by fluorescence based analysis; assay type: cell-based; conditions: filed as activator; outline: as §1
[6] = target: T1, 20S proteasome (Homo sapiens); assay: Activation of human erythrocyte-derived 20S proteasome chymotrypsin-like activity using Suc-LLVY-AMC as substrate at lower concentration measured every two mins for 60 mins by fluorescence based analysis; conditions: filed as activator; outline: as §1
[7] = Proteolytic stability of compound in human plasma assessed as protease-mediated degradation by measuring compound remaining at 200 uM incubated for 30 mins by UHPLC analysis; assay type: ADME, cell-free; conditions: read-out: Stability
Outline: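 Compound (200 μM final, dissolved in water) incubated in human serum at 37 °C for 30 min. Samples every 5 min quenched 1:1 with 6% TCA and centrifuged. Supernatant analysed by UHPLC (UV 223 nm) for intact compound; cleavage sites identified by MS.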

[8] = target: T1, 20S proteasome (Homo sapiens); assay: Activation of human erythrocyte-derived 20S proteasome caspase-like activity using Z-LLE-AMC as substrate at lower concentration measured every two mins for 60 mins by fluorescence based analysis; conditions: filed as activator; outline: as §1
[9] = target: T1, 20S proteasome (Homo sapiens); assay: Activation of human erythrocyte-derived 20S proteasome chymotrypsin-like activity using Suc-LLVY-AMC as substrate at higher concentration measured every two mins for 60 mins by fluorescence based analysis; conditions: filed as activator; outline: as §1
[10] = target: T1, 20S proteasome (Homo sapiens); assay: Activation of human erythrocyte-derived 20S proteasome chymotrypsin-like activity using Suc-LLVY-AMC as substrate at 1 uM measured every two mins for 60 mins by fluorescence based analysis; conditions: filed as activator; outline: as §1
[11] = Permeability of compound in PBS incubated for 22 hrs by PAMPA-BBB assay; assay type: ADME
Outline: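 PAMPA-BBB with a 2% porcine brain lipid membrane. Compounds were diluted from 10 mM aqueous stocks to 500 μM in 0.1 M PBS containing 5% DMSO and incubated 22 h at 37 °C with shaking at 250 rpm. Read-out was fluorescence after reaction with 0.02% fluorescamine (absorbance at 290 nm for propranolol). Pe calculated as linear permeation velocity. Three biological replicates.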

[12] = target: T1, 20S proteasome (Homo sapiens); assay: Activation of human erythrocyte-derived 20S proteasome using Dabcyl-EDANS as FRET-type substrate assessed as fold increase in activity at 1.0 to 50 uM measured every two mins for 60 mins by fluorescence based analysis relative to control; assay type: cell-based; conditions: filed as activator, dose 1-50 µM; outline: as §1
[13] = target: T1, 20S proteasome (Homo sapiens); assay: Activation of human erythrocyte-derived 20S proteasome chymotrypsin-like activity using Suc-LLVY-AMC as substrate assessed as fold increase in activity at 1.0 to 50 uM measured every two mins for 60 mins by fluorescence based analysis relative to control; conditions: filed as activator, dose 1-50 µM; outline: as §1

Compound: N=C(N)NCCC[C@H](NC(=O)CN)C(=O)N[C@@H](CCCCN)C(=O)N[C@@H](CCCCN)C(=O)N[C@@H](CCCNC(=N)N)C(=O)N[C@@H](CCCNC(=N)N)C(=O)N[C@@H](CCC(N)=O)C(=O)N1Cc2ccccc2CC1C(=O)N1[C@@H](C(=O)N[C@@H](CCCNC(=N)N)C(=O)N2CCC[C@H]2C(=O)N[C@@H](CO)C(=O)O)C[C@@H]2CCCC[C@@H]21 (some centres not stated)
fold change (FC) [1]: 8

Compound: NCCCC[C@H](NC(=O)[C@H](CCCCN)NC(=O)[C@@H](N)CCCCN)C(=O)Nc1cc(NC(=O)[C@H](CCCCN)NC(=O)[C@H](CCCCN)NC(=O)[C@@H](N)CCCCN)cc(NC(=O)[C@H](CCCCN)NC(=O)[C@H](CCCCN)NC(=O)[C@@H](N)CCCCN)c1
fold change (FC) [1]: 10

Compound: C[C@@H](O)[C@H](NC(=O)[C@H](Cc1ccccc1)NC(=O)[C@H](Cc1ccc(O)cc1)NC(=O)[C@@H](N)CCCCN)C(=O)NCC(=O)N[C@@H](CO)C(=O)N[C@@H](CCCCN)C(=O)N[C@@H](CC(=O)O)C(=O)N[C@@H](Cc1c[nH]c2ccccc12)C(=O)N[C@@H](CCCNC(=N)N)C(=O)N(CCO)CC(=O)N[C@@H](Cc1ccc(O)cc1)C(=O)N[C@@H](Cc1ccc(O)cc1)C(=O)N[C@@H](CO)C(=O)O (H-KYFTGSKDWR[Gly(N-CH2CH2OH)]YYS-OH)
Activity [2]: Active | Activity [3]: Active; Lower Capacity Of Activation Is Observed

Compound: C[C@@H](O)[C@H](NC(=O)[C@H](Cc1ccccc1)NC(=O)[C@H](Cc1ccc(O)cc1)NC(=O)[C@@H](N)CCCCN)C(=O)NCC(=O)N[C@@H](CO)C(=O)N(CCCCN)CC(=O)N[C@@H](CC(=O)O)C(=O)N[C@@H](Cc1ccc(O)cc1)C(=O)N[C@@H](CCCNC(=N)N)C(=O)N[C@@H](CCCNC(=N)N)C(=O)N[C@@H](Cc1ccc(O)cc1)C(=O)N[C@@H](Cc1ccc(O)cc1)C(=O)N[C@@H](CO)C(=O)O (H-KYFTGS[Nlys]DYRRYYS-OH)
Activity [9]: Active

Compound: COc1ccc(CN(CC(=O)N[C@@H](Cc2ccccc2)C(=O)N[C@H](C(=O)NCC(=O)N[C@@H](CO)C(=O)N[C@@H](CCCCN)C(=O)N[C@@H](CC(=O)O)C(=O)N[C@@H](Cc2ccc(O)cc2)C(=O)N[C@@H](CCCNC(=N)N)C(=O)N[C@@H](CCCNC(=N)N)C(=O)N[C@@H](Cc2ccc(O)cc2)C(=O)N[C@@H](Cc2ccc(O)cc2)C(=O)N[C@@H](CO)C(=O)O)[C@@H](C)O)C(=O)[C@@H](N)CCCCN)cc1 (H-K[N(4-MeOBn)Gly]FTGSKDYRRYYS-OH)
Activity [10]: Moderate_effect

Compound: C[C@@H](O)[C@H](NC(=O)[C@H](Cc1ccccc1)NC(=O)[C@H](Cc1ccc(O)cc1)NC(=O)CNCCCCN)C(=O)NCC(=O)N[C@@H](CO)C(=O)N[C@@H](CCCCN)C(=O)N[C@@H](CC(=O)O)C(=O)N[C@@H](Cc1c[nH]c2ccccc12)C(=O)N[C@@H](CCCNC(=N)N)C(=O)N[C@@H](CO)C(=O)N[C@@H](Cc1ccc(O)cc1)C(=O)N[C@@H](Cc1ccc(O)cc1)C(=O)N[C@@H](CO)C(=O)O (H-[Nlys]YFTGSKDWRSYYS-OH)
permeability [11]: Impermeable

Compound: C[C@@H](O)[C@H](NC(=O)[C@H](Cc1ccccc1)NC(=O)[C@H](Cc1ccc(O)cc1)NC(=O)CNCCCCN)C(=O)NCC(=O)N[C@@H](CO)C(=O)N[C@@H](CCCCN)C(=O)N[C@@H](CC(=O)O)C(=O)N[C@@H](Cc1c[nH]c2ccccc12)C(=O)N[C@@H](CCCNC(=N)N)C(=O)N(CCO)CC(=O)N[C@@H](Cc1ccc(O)cc1)C(=O)N[C@@H](Cc1ccc(O)cc1)C(=O)N[C@@H](CO)C(=O)O (H-[Nlys]YFTGSKDWR[Gly(N-CH2CH2OH)]YYS-OH)
Activity [2]: Active | Activity [3]: Active; Lower Capacity Of Activation Is Observed

Compound: C[C@@H](O)[C@H](NC(=O)[C@H](Cc1ccccc1)NC(=O)[C@H](Cc1ccc(O)cc1)NC(=O)CNCCCCN)C(=O)NCC(=O)N[C@@H](CO)C(=O)N[C@@H](CCCCN)C(=O)N[C@@H](CC(=O)O)C(=O)N[C@@H](Cc1ccc(O)cc1)C(=O)N[C@@H](CCCNC(=N)N)C(=O)N[C@@H](CCCNC(=N)N)C(=O)N[C@@H](Cc1ccc(O)cc1)C(=O)N[C@@H](Cc1ccc(O)cc1)C(=O)N[C@@H](CO)C(=O)O (H-[Nlys]YFTGSKDYRRYYS-OH)
Activity [5]: Active | Activity [6]: Active | Activity [2]: Active

Compound: H-KYFTGSKDWRSYYS-OH
fold change (FC) [12]: 12 | remaining at 0.5 h, 200 µM [7]: ≤ 10% | fold change (FC) [13]: 8

Further lines, results first:

Activity [4]: Weak_effect | Activity [5]: Active | Activity [6]: Active | remaining at 0.5 h, 200 µM [7]: < 30% | Activity [8]: Weak_effect | Activity [2]: Active
Compound: COc1ccc(CN(CC(=O)N[C@@H](CCCNC(=N)N)C(=O)N[C@@H](CCCNC(=N)N)C(=O)N[C@@H](Cc2ccc(O)cc2)C(=O)N[C@@H](Cc2ccc(O)cc2)C(=O)N[C@@H](CO)C(=O)O)C(=O)[C@H](CC(=O)O)NC(=O)[C@H](CCCCN)NC(=O)[C@H](CO)NC(=O)CNC(=O)[C@@H](NC(=O)[C@H](Cc2ccccc2)NC(=O)[C@H](Cc2ccc(O)cc2)NC(=O)[C@@H](N)CCCCN)[C@@H](C)O)cc1 (H-KYFTGSKD[N(4-MeOBn)Gly]RRYYS-OH)

Activity [4]: Weak_effect | Activity [5]: Active | Activity [6]: Active | Activity [8]: Weak_effect | Activity [2]: Active
Compound: COc1ccc(CN(CC(=O)N[C@@H](CCCNC(=N)N)C(=O)N[C@@H](CCCNC(=N)N)C(=O)N[C@@H](Cc2ccc(O)cc2)C(=O)N[C@@H](Cc2ccc(O)cc2)C(=O)N[C@@H](CO)C(=O)O)C(=O)[C@H](CC(=O)O)NC(=O)[C@H](CCCCN)NC(=O)[C@H](CO)NC(=O)CNC(=O)[C@@H](NC(=O)[C@H](Cc2ccccc2)NC(=O)CN(Cc2ccc(OC)cc2)C(=O)[C@@H](N)CCCCN)[C@@H](C)O)cc1 (H-K[N(4-MeOBn)Gly]FTGSKD[N(4-MeOBn)Gly]RRYYS-OH)

Activity [2]: Active
Compound: CN[C@@H](CCCCN)C(=O)N(C)[C@@H](Cc1ccc(O)cc1)C(=O)N[C@@H](Cc1ccccc1)C(=O)N[C@H](C(=O)NCC(=O)N[C@@H](CO)C(=O)N[C@@H](CCCCN)C(=O)N[C@@H](CC(=O)O)C(=O)N[C@@H](Cc1c[nH]c2ccccc12)C(=O)N[C@@H](CCCNC(=N)N)C(=O)N[C@@H](CO)C(=O)N[C@@H](Cc1ccc(O)cc1)C(=O)N[C@@H](Cc1ccc(O)cc1)C(=O)N[C@@H](CO)C(=O)O)[C@@H](C)O (H-[NMeK][NMeY]FTGSKDWRSYYS-OH)

Activity [9]: Active | Activity [10]: Moderate_effect
Compound: C[C@@H](O)[C@H](NC(=O)[C@H](Cc1ccccc1)NC(=O)[C@H](Cc1ccc(O)cc1)NC(=O)CNCCCCN)C(=O)NCC(=O)N[C@@H](CO)C(=O)N(CCCCN)CC(=O)N[C@@H](CC(=O)O)C(=O)N[C@@H](Cc1ccc(O)cc1)C(=O)N[C@@H](CCCNC(=N)N)C(=O)N[C@@H](CCCNC(=N)N)C(=O)N[C@@H](Cc1ccc(O)cc1)C(=O)N[C@@H](Cc1ccc(O)cc1)C(=O)N[C@@H](CO)C(=O)O (H-[Nlys]YFTGS[Nlys]DYRRYYS-OH)

Activity [5]: Active | Activity [6]: Active | remaining at 0.5 h, 200 µM [7]: ≤ 10%
Compound: H-KYFTGSKDYRRYYS-OH
